Reference: ChEMBL document CHEMBL1126691, “Application of the hypersurface iterative projection method to bicyclic pyrazolidinone antibacterial agents” (1993)

Each compound was assayed on Pseudomonas (assay: Minimum inhibitory concentration against Pseudomonas species.).
Type: functional
In short: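 MIC in µg/mL, determined by the 2-fold serial agar dilution method. These readings were excluded from the geometric-mean MIC used for the QSAR analysis.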
For `CO/N=C(\C(=O)N[C@H]1CN2CC(C(=O)O)=C(C(=O)O)N2C1=O)c1csc(N)n1`, the MIC was greater than 128 µg/mL.
`CCS(=O)(=O)C1=C(C(=O)O)N2C(=O)[C@@H](NC(=O)/C(=N\OC)c3csc(N)n3)CN2C1` gave an MIC greater than 128 µg/mL.
`CO/N=C(\C(=O)N[C@H]1CN2CC(C(=O)OCc3ccccc3)=C(C(=O)O)N2C1=O)c1csc(N)n1` showed an MIC greater than 128 µg/mL.
For `CO/N=C(\C(=O)N[C@H]1CN2CC(c3ccccn3)=C(C(=O)O)N2C1=O)c1csc(N)n1`, the MIC was greater than 128 µg/mL.
`CO/N=C(\C(=O)N[C@H]1CN2CC(S(=O)(=O)c3ccccc3)=C(C(=O)O)N2C1=O)c1csc(N)n1` was tested, and the MIC was greater than 128 µg/mL.
`CO/N=C(\C(=O)NC1CN2CC(S(C)(=O)=O)=C(C(=O)O)N2C1=O)c1csc(N)n1` (stereo unspecified) showed an MIC greater than 128 µg/mL.
Work on `CO/N=C(\C(=O)N[C@H]1CN2CC=C(C(=O)O)N2C1=O)c1csc(N)n1` yielded an MIC greater than 128 µg/mL.
In the case of `CO/N=C(\C(=O)N[C@H]1CN2CC(SC)=C(C(=O)O)N2C1=O)c1csc(N)n1`, the MIC is reported as greater than 128 µg/mL.
Work on `CO/N=C(\C(=O)N[C@H]1CN2CC(COC(C)=O)=C(C(=O)O)N2C1=O)c1csc(N)n1` yielded an MIC greater than 128 µg/mL.
For `CNC(=O)C1=C(C(=O)O)N2C(=O)[C@@H](NC(=O)/C(=N\OC)c3csc(N)n3)CN2C1`, the MIC was greater than 128 µg/mL.
With `CCC(=O)C1=C(C(=O)O)N2C(=O)[C@@H](NC(=O)/C(=N\OC)c3csc(N)n3)CN2C1` the MIC was greater than 128 µg/mL.
In the case of `CCOP(=O)(OCC)C1=C(C(=O)O)N2C(=O)[C@@H](NC(=O)/C(=N\OC)c3csc(N)n3)CN2C1`, the MIC is reported as greater than 128 µg/mL.
In the case of `C=CC1=C(C(=O)O)N2C(=O)[C@@H](NC(=O)/C(=N\OC)c3csc(N)n3)CN2C1`, the MIC is reported as greater than 128 µg/mL.
`C=CCO/N=C/C1=C(C(=O)O)N2C(=O)[C@@H](NC(=O)/C(=N\OC)c3csc(N)n3)CN2C1` gave an MIC greater than 128 µg/mL.
`CO/N=C(\C(=O)N[C@H]1CN2CC(C(=O)c3ccccc3)=C(C(=O)O)N2C1=O)c1csc(N)n1` gave an MIC greater than 128 µg/mL.
With `CO/N=C(\C(=O)N[C@H]1CN2CC(C#N)=C(C(=O)O)N2C1=O)c1csc(N)n1` the MIC was greater than 128 µg/mL.
Compound `CO/N=C(\C(=O)N[C@H]1CN2CC(C(=O)C(F)(F)F)=C(C(=O)O)N2C1=O)c1csc(N)n1` has an MIC greater than 128 µg/mL.
With `CO/N=C(\C(=O)N[C@H]1CN2CC(S(=O)(=O)CCNC(C)=O)=C(C(=O)O)N2C1=O)c1csc(N)n1` the MIC was greater than 128 µg/mL.
Compound `CO/N=C(\C(=O)N[C@H]1CN2CC(C(C)=O)=C(C(=O)O)N2C1=O)c1csc(N)n1` has an MIC greater than 128 µg/mL.
Compound `CO/N=C(\C(=O)N[C@H]1CN2CC(S(=O)(=O)c3c(C)noc3C)=C(C(=O)O)N2C1=O)c1csc(N)n1` has an MIC greater than 128 µg/mL.
`CCOC(=O)C1=C(C(=O)O)N2C(=O)[C@@H](NC(=O)/C(=N\OC)c3csc(N)n3)CN2C1` was tested, and the MIC was greater than 128 µg/mL.
`CO/N=C(\C(=O)N[C@H]1CN2CC(C(=O)OC)=C(C(=O)O)N2C1=O)c1csc(N)n1` gave an MIC greater than 128 µg/mL.
With `CO/N=C(\C(=O)N[C@H]1CN2CC(c3cccs3)=C(C(=O)O)N2C1=O)c1csc(N)n1` the MIC was greater than 128 µg/mL.
`CO/N=C(\C(=O)N[C@H]1CN2CC(c3ccncc3)=C(C(=O)O)N2C1=O)c1csc(N)n1` was tested, and the MIC was greater than 128 µg/mL.
`CO/N=C(\C(=O)N[C@H]1CN2CC(C(F)(F)F)=C(C(=O)O)N2C1=O)c1csc(N)n1` showed an MIC greater than 128 µg/mL.
`CO/N=C(\C(=O)N[C@H]1CN2CC(c3ccccc3)=C(C(=O)O)N2C1=O)c1csc(N)n1` showed an MIC greater than 128 µg/mL.
With `CO/N=C(\C(=O)N[C@H]1CN2CC(Sc3nnc(C)s3)=C(C(=O)O)N2C1=O)c1csc(N)n1` the MIC was greater than 128 µg/mL.
`CO/N=C(\C(=O)N[C@H]1CN2CC(/C=N/OCCc3ccccc3)=C(C(=O)O)N2C1=O)c1csc(N)n1` showed an MIC greater than 128 µg/mL.
For `CO/N=C(\C(=O)N[C@H]1CN2CC(Sc3nnnn3C)=C(C(=O)O)N2C1=O)c1csc(N)n1`, the MIC was greater than 128 µg/mL.
For `CO/N=C(\C(=O)N[C@H]1CN2CC(/C=N/OC)=C(C(=O)O)N2C1=O)c1csc(N)n1`, the MIC was greater than 128 µg/mL.
`CO/N=C(\C(=O)N[C@H]1CN2CC(C(=O)Nc3ccccc3)=C(C(=O)O)N2C1=O)c1csc(N)n1` was tested, and the MIC was greater than 128 µg/mL.
With `CO/N=C(\C(=O)N[C@H]1CN2CC(NC(=O)OC)=C(C(=O)O)N2C1=O)c1csc(N)n1` the MIC was greater than 128 µg/mL.
With `CCCOC(=O)C1=C(C(=O)O)N2C(=O)[C@@H](NC(=O)/C(=N\OC)c3csc(N)n3)CN2C1` the MIC was greater than 128 µg/mL.
Work on `CO/N=C(\C(=O)N[C@H]1CN2CC(S(=O)(=O)N(C)C)=C(C(=O)O)N2C1=O)c1csc(N)n1` yielded an MIC greater than 128 µg/mL.
For `CO/N=C(\C(=O)N[C@H]1CN2CC(C(=O)CF)=C(C(=O)O)N2C1=O)c1csc(N)n1`, the MIC was greater than 128 µg/mL.
`CO/N=C(\C(=O)N[C@H]1CN2CC(P(=O)(OC)OC)=C(C(=O)O)N2C1=O)c1csc(N)n1` gave an MIC greater than 128 µg/mL.
